Assays:
[1] = target: T1, NAD-dependent protein deacetylase sirtuin-1 (Homo sapiens) (UniProt Q96EB6); test: Activation of human SIRT1 expressed in Escherichia coli BL21Start assessed as maximum activation of enzyme activity by mass spectrometry assay
T1 sequence (whole entry): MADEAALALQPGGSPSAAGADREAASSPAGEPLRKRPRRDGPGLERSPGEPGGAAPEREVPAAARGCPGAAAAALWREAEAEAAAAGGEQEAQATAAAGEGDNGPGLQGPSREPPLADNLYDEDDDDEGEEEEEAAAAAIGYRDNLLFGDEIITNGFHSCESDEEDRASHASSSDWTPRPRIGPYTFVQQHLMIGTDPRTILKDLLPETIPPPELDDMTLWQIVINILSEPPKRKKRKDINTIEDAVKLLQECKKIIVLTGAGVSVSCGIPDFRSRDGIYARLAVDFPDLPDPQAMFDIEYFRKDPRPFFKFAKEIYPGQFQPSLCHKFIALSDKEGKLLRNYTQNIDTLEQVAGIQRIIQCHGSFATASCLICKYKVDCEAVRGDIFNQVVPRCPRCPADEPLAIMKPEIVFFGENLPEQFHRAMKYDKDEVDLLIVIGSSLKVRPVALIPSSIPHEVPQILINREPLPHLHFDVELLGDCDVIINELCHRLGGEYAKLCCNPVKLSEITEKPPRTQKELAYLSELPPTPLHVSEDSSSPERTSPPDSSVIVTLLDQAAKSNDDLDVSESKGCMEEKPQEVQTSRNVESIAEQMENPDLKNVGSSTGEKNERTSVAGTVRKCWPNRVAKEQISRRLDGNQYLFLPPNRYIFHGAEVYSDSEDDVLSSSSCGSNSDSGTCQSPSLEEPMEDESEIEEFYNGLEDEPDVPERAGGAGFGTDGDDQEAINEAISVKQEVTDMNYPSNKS
How it was run: (§1)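 Truncated SIRT1 was expressed in E. coli BL21Start (DE3) and purified on Ni2+ chelate. Reaction: 10 nM enzyme, 0.5 µM biotinylated, fluorophore-tagged p53-derived 20-mer acetyl-lysine peptide and 120 µM NAD+, in 50 mM Tris-acetate pH 8 with NaCl, KCl, MgCl2, 5 mM DTT and 0.05% BSA; DMSO vehicle; 25 min at 25 °C. Stopped with formic acid/nicotinamide; acetylated versus deacetylated peptide read by mass spectrometry. EC1.5 is the concentration raising activity by 50%, the mean of three titration curves.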

[2] = target: T1, NAD-dependent protein deacetylase sirtuin-1 (Homo sapiens); test: Activation of human SIRT1 expressed in Escherichia coli BL21Start assessed as concentration required to increase 50% enzyme activity by mass spectrometry assay; how it was run: as §1
[3] = Oral bioavailability in C57BL/6 mouse at 100 mg/kg; assay type: ADME, organism-based; settings: in vivo
How it was run: (§2)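 Male C57BL/6 mice (18-22 g; 3 per dose group per time point), given 100 mg/kg po as the hydrochloride salt in 2% HPMC + 0.2% DOSS, or 10 mg/kg iv by tail vein in 10% ethanol/40% polyethylene glycol/50% H2O. Plasma was taken at 5, 30, 120 and 360 min after dosing and drug levels were measured.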

[4] = Metabolic stability in human microsomes assessed as half life; assay type: ADME, Microsome
[5] = Terminal half life in C57BL/6 mouse at 100 mg/kg, po or 10 mg/kg, iv; assay type: ADME, organism-based; settings: in vivo, read-out: beta t1/2 (converted); how it was run: as §2
[6] = Metabolic stability in mouse microsomes assessed as half life; assay type: ADME, Microsome
[7] = AUC in C57BL/6 mouse at 100 mg/kg, po or 10 mg/kg, iv; assay type: ADME, organism-based; settings: plasma; how it was run: as §2
[8] = Cmax in C57BL/6 mouse at 100 mg/kg, po or 10 mg/kg, iv; assay type: ADME, organism-based; settings: in vivo; how it was run: as §2
[9] = Solubility in buffer at pH 7.4 by HPLC method; assay type: physicochemical
How it was run: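 Kinetic solubility was measured in pH 7.4 buffer by HPLC.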

[10] = Solubility in water; assay type: physicochemical

Activity [1] [%] | Activity [2] [µM] | Structure (SMILES) | further results
130 | 14 | O=C(Cc1ccccc1)Nc1ccccc1-c1cn2c(CN3CCNCC3)csc2n1 | 
619 | 6.2 | COc1ccc(C(=O)Nc2ccccc2-c2cn3c(CN4CCNCC4)csc3n2)cc1F | 
440 | 0.99 | O=C(Nc1ccccc1-c1cn2c(CN3CCNCC3)csc2n1)c1ccc2ccccc2n1 | 
322 | 25 | O=C(Nc1ccccc1-c1cn2c(CN3CCNCC3)csc2n1)c1ccccc1 | 
381 | 0.61 | O=C(Nc1ccccc1-c1cn2c(CN3CCNCC3)csc2n1)c1cc2ccccc2o1 | 
257 | 3.2 | COc1cc(C(=O)Nc2ccccc2-c2cn3cc(CN4CCNCC4)sc3n2)cc(OC)c1OC | 
197 | 31 | COc1ccc(C(=O)Nc2ccccc2-c2cn3c(CN4CCNCC4)csc3n2)c(OC)c1 | 
380 | 6.9 | O=C(Nc1ccccc1-c1cn2c(CN3CCNCC3)csc2n1)c1ccc2occc2c1 | 
662 | 2.1 | COc1cc(F)cc(C(=O)Nc2ccccc2-c2cn3c(CN4CCNCC4)csc3n2)c1 | 
271 | 1.8 | COc1cc(C(=O)Nc2ccccc2-c2cn3c(CN4CCNCC4)csc3n2)cc(OC)c1OC | bioavailability [3]: 40%; half-life [4]: 1.87 h; half-life [5]: 6 h; half-life [6]: > 5 h; AUC [7]: 45000 ng·h/mL; Cmax [8]: 14 µM; solubility [9]: > 100 µM; solubility [10]: > 10000 µg/mL
928 | 3.7 | COc1cccc(C(=O)Nc2ccccc2-c2cn3c(CN4CCNCC4)csc3n2)c1 | 
388 | 11 | COc1cc(C(=O)Nc2cccc(-c3nc4ncccc4o3)c2)cc(OC)c1OC | 
295 | 4.8 | COc1cc(C(=O)Nc2ccccc2-c2cn3cc(CN(C)C)sc3n2)cc(OC)c1OC | 
250 | 48 | Oc1ccc(/C=C/c2cc(O)cc(O)c2)cc1 | 
208 | 45 | O=C(Nc1ccccc1-c1cn2c(CN3CCNCC3)csc2n1)c1cccc2cccnc12 | 
406 | 4.5 | COc1ccc(C(=O)Nc2ccccc2-c2cn3c(CN4CCNCC4)csc3n2)cc1OC | 
665 | 0.9 | O=C(Nc1ccccc1-c1cn2c(CN3CCNCC3)csc2n1)c1cccc(OC(F)(F)F)c1 | 
383 | 130 | O=C(Nc1ccccc1-c1cn2c(CN3CCNCC3)csc2n1)C1CCCC1 | 
272 | 2.5 | COc1cc(C(=O)Nc2ccccc2-c2cn3ccsc3n2)cc(OC)c1OC | half-life [4]: 0.167 h; half-life [6]: 0.0833 h; solubility [10]: < 100 µg/mL
301 | 0.68 | O=C(Nc1ccccc1-c1cn2c(CN3CCNCC3)csc2n1)c1cnc2ccccc2c1 | 
808 | 0.51 | O=C(Nc1ccccc1-c1cn2c(CN3CCNCC3)csc2n1)c1cccc(SC(F)F)c1 | 
270 | 1.7 | O=C(Nc1ccccc1-c1cn2c(CN3CCNCC3)csc2n1)c1cnccn1 | 
332 | 4.9 | O=C(Nc1ccccc1-c1cn2c(CN3CCNCC3)csc2n1)c1ccc2c(c1)OCO2 | 
253 | 24 | O=C(Nc1ccccc1-c1cn2c(CN3CCNCC3)csc2n1)c1cc2ccccc2s1 | 
380 | 7.5 | COc1cc(C(=O)Nc2cccc(-c3cn4ccsc4n3)c2)cc(OC)c1OC | 
270 | 1.9 | COc1cc(C(=O)Nc2ccccc2-c2cn3c(CN(C)C)csc3n2)cc(OC)c1OC | 

From ChEMBL document CHEMBL1140923, “Discovery of imidazo[1,2-b]thiazole derivatives as novel SIRT1 activators” (J Med Chem, 2009)
